Assay results as given in publication PMC2804977 (Biochemical and biophysical research communications, 2009).

Assays:
15F3 of Fn [1] = target: T1, 15F3 of Fn (Rattus norvegicus, UniProt P04937); test: Intrinsic Trp fluorescence quenching titration of 15F3; assay type: binding
T1 sequence (P04937 2193-2286 limits assumed): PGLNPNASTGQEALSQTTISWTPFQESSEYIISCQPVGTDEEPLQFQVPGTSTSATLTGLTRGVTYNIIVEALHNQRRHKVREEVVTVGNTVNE
Summary of the method: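 Titration of the rat Fn 15th type III module (1 μM) with varied test peptide concentrations; intrinsic Trp emission spectra recorded after 5 min. Intensity at 350 nm was fitted to derive KD. Data were corrected for dilution and inner-filter effect.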

15F3 of Fn [2] = target: T1, 15F3 of Fn; test: Stopped-flow binding kinetics with 15F3; details: 25 °C
Summary of the method: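 Rat Fn 15th type III module (1 μM) in PBS was rapidly mixed with test peptide (25–400 μM, at least 25-fold excess for pseudo-first-order conditions). Trp emission above 320 nm (295 nm excitation, 320 nm cut-off filter) was recorded at 25 °C, 1000 points per trace. Averaged traces were fitted single-exponentially for kobs; kobs versus peptide concentration gave kon and koff. Three experiments were averaged.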

For LIPAD, the “affinity for 15F3” value (15F3 of Fn [1]) was “moderate affinity” and the “binding kinetics to 15F3” value (15F3 of Fn [2]) was “slow binding kinetics”.
